Measurements reported in ChEMBL document CHEMBL2157864, “Microwave-assisted synthesis of hydroxyphenyl nitrones with protective action against oxidative stress” (Eur J Med Chem, 2012).
Activity calls are given as the source filed them. The rule behind the calls is not given here.

How the values were obtained:
[1] = Permeability of the compound after 4 hrs by PAMPA assay; type: ADME; details: read-out: permeability
[2] = test system: Microglia; assay: Antiinflammatory activity in rat primary microglia cells assessed as inhibition of LPS-induced nitrite production at 10 uM incubated for 1 hr prior to LPS-challenge measured after 24 hrs by Greiss method; type: functional
Outline: (§1)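 Rat primary glial cultures (microglia or astrocytes) pre-incubated 1 h with compound, then 24 h with LPS (10 μg/mL); nitrite in culture medium measured by Griess reaction. Means ± SD of three experiments.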

[3] = test system: SH-SY5Y; assay: Neuroprotective activity against SIN1-induced toxicity in human SH-SY5Y cells at 50 to 500 uM after 24 hrs by MTT assay; type: functional, cell-based
Outline: (§2)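 SH-SY5Y cells pre-incubated 1 h with compound, then challenged with SIN-1 (0.5 mM; ONOO⁻ generation about 9 μM per minute by DHR method) or vehicle; viability by MTT assay. Mean ± SD, three independent experiments.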

[4] = test system: SH-SY5Y; assay: Cytotoxicity against human SH-SY5Y cells at 10 to 100 uM after 24 hrs by MTT assay; type: cell-based
Outline: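 SH-SY5Y human neuroblastoma cells exposed to compound (10–100 μM) for 24 h; viability by MTT assay.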

[5] = Cytotoxicity against rat primary astrocytes at 10 uM after 24 hrs by MTT assay; type: cell-based; details: astrocyte
Outline: (§3)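 Rat primary astrocyte or microglia cultures exposed 24 h to compound (10 μM); cytotoxicity assessed in vitro.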

[6] = test system: Astrocyte; assay: Antiinflammatory activity in rat primary astrocytes assessed as inhibition of LPS-induced nitrite production at 10 uM incubated for 1 hr prior to LPS-challenge measured after 24 hrs by Greiss method; type: functional, cell-based; outline: as §1
[7] = test system: SH-SY5Y; assay: Neuroprotective activity against 6OHDA-induced toxicity in human SH-SY5Y cells assessed as cell viability at 10 uM after 24 hrs by MTT assay (reference value: 75%); type: functional; details: read-out: Activity
[8] = Cytotoxicity against rat primary microglia cells at 10 uM after 24 hrs by MTT assay; type: cell-based; outline: as §3
[9] = Antioxidant activity against peroxyl radical production assessed as trolox equivalent by ORAC assay; type: functional
Outline: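 Oxygen radical absorbance capacity assay, fluorescein as fluorescent probe, peroxyl radical scavenging; expressed as μmol Trolox equivalents per μmol compound, mean of n = 3 ± SD.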

[10] = Antioxidant activity against peroxynitrite assessed as inhibition of alpha-synuclein aggregate formation at 50 uM by Western blot analysis; type: functional
Outline: (§4)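 α-Synuclein (5 μM) exposed to authentic ONOO⁻ (200 μM) with compound (50 μM) or 1% DMSO; 12% SDS-PAGE, western blot with anti-αS and anti-3-nitrotyrosine antibodies; densitometry of anti-nitrotyrosine blots used for dose-response. Reverse-addition ONOO⁻ control included.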

[11] = Antioxidant activity against peroxynitrite radical at 50 uM by mass spectroscopic analysis; type: functional
Outline: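 Compound (50 μM) reacted with 500 μM ONOO⁻ in 50 mM potassium phosphate, pH 7.4, without NaNO₂; reaction products resolved chromatographically and characterised by mass spectrometry.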

[12] = Antioxidant activity against OH radical production by Western blot analysis; type: functional
[13] = Antioxidant activity against NO2 radical production by Western blot analysis; type: functional
[14] = Antioxidant activity against peroxynitrite assessed as inhibition of alpha-synuclein nitration by Western blot analysis; type: functional; outline: as §4
[15] = Antioxidant activity against peroxynitrite assessed as inhibition of cytochrome c nitration by Western blot analysis; type: functional
Outline: (§5)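 RNase A or cytochrome c (5 μM) treated with authentic ONOO⁻ (200 μM) in presence of compound; 12% SDS-PAGE and western blot probed with anti-3-nitrotyrosine antibody.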

[16] = Antioxidant activity against CO3 radical production by Western blot analysis; type: functional
[17] = test system: SH-SY5Y; assay: Neuroprotective activity against SIN1-induced toxicity in human SH-SY5Y cells assessed as cell viability at 500 uM after 24 hrs by MTT assay relative to control; type: functional; details: read-out: Activity; outline: as §2
[18] = Antioxidant activity against peroxynitrite assessed as inhibition of RNAse nitration by Western blot analysis; type: functional; outline: as §5
[19] = Antioxidant activity against peroxynitrite assessed as inhibition of alpha-synuclein nitration at 50 uM by Western blot analysis; type: functional; outline: as §4
[20] = test system: SH-SY5Y; assay: Neuroprotective activity against SIN1-induced toxicity in human SH-SY5Y cells after 24 hrs by MTT assay; type: functional, cell-based; outline: as §2
[21] = Antioxidant activity against NO2 radical assessed as mono nitreated derivative formation at 50 uM by mass spectroscopic analysis; type: functional
Outline: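 Compound (50 μM) preincubated with excess NaNO₂ (4 mM), converting •OH to •NO₂, then 500 μM ONOO⁻ in 50 mM potassium phosphate, pH 7.4; products analysed by chromatography with mass spectrometry, tracking nitrated-product peak.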

[22] = test system: SH-SY5Y; assay: Neuroprotective activity against SIN1-induced toxicity in human SH-SY5Y cells assessed as cell viability at 100 uM after 24 hrs by MTT assay relative to control; type: functional; details: read-out: Activity; outline: as §2

**Q.** For CN1C(C(=O)Nc2ccccn2)=C(O)c2ccccc2S1(=O)=O [PIROXICAM], which Papp at 4 h [1] is on record?
**A.** 1.6 ×10⁻⁶ cm/s

**Q.** Which Papp at 4 h [1] does the source give for CC(C)(C)/[N+]([O-])=C/c1ccccc1O here?
**A.** 37.5 ×10⁻⁶ cm/s

**Q.** What about the inhibition [2] of the same molecule?
**A.** Active

**Q.** What about the Activity [3] of the same molecule?
**A.** inactive

**Q.** What about the Activity [4] of the same molecule?
**A.** Non-toxic

**Q.** And the Activity [5]?
**A.** Non-toxic

**Q.** And the inhibition [6]?
**A.** Active

**Q.** What about the viability at 10 µM [7] of the same molecule?
**A.** 100%

**Q.** And the Activity [8]?
**A.** Non-toxic

**Q.** And the Activity [9]?
**A.** 2.6 equiv

**Q.** Which results are given for CC(C)(C)/[N+]([O-])=C/c1ccc(O)cc1?
**A.** inhibition [10]: Active; Papp at 4 h [1]: 0.2 ×10⁻⁶ cm/s; inhibition [2]: Active; Activity [11]: Active; Activity [12]: Active; Activity [4]: Non-toxic; Activity [13]: Active; inhibition [14]: Dose-dependent effect; Activity [5]: Non-toxic; inhibition [6]: Active; inhibition [15]: Active; viability at 10 µM [7]: 100%; Activity [16]: Active; viability at 500 µM [17]: 100%; Activity [8]: Non-toxic; inhibition [18]: Active; Activity [9]: 3.2 equiv; inhibition [19]: Active; Activity [20]: Dose-dependent effect; Activity [21]: Active; viability at 100 µM [22]: 91%

**Q.** For CNCCCN1c2ccccc2CCc2ccccc21 [DESIPRAMINE], which Papp at 4 h [1] is on record?
**A.** 14.4 ×10⁻⁶ cm/s

**Q.** With CC(C)(C)/[N+]([O-])=C/c1ccccc1 as the molecule, how does the Activity [9] read?
**A.** 0.014 equiv

**Q.** For CC(C)(C)c1cc(/C=[N+](\[O-])C(C)(C)C)cc(C(C)(C)C)c1O, which inhibition [10] is on record?
**A.** Active

**Q.** What about the Papp at 4 h [1] of the same molecule?
**A.** 10.2 ×10⁻⁶ cm/s

**Q.** What about the inhibition [2] of the same molecule?
**A.** Active

**Q.** What about the Activity [3] of the same molecule?
**A.** inactive

**Q.** And the Activity [4]?
**A.** Non-toxic

**Q.** And the Activity [5]?
**A.** Non-toxic

**Q.** What about the inhibition [6] of the same molecule?
**A.** Active

**Q.** What about the inhibition [15] of the same molecule?
**A.** Active

**Q.** What about the viability at 10 µM [7] of the same molecule?
**A.** 100%

**Q.** What about the Activity [8] of the same molecule?
**A.** Non-toxic

**Q.** What about the inhibition [18] of the same molecule?
**A.** Active

**Q.** And the Activity [9]?
**A.** 2 equiv

**Q.** What about the inhibition [19] of the same molecule?
**A.** Active

**Q.** With CCn1cc(C(=O)O)c(=O)c2cc(F)c(N3CCNCC3)nc21 [ENOXACIN] as the molecule, how does the Papp at 4 h [1] read?
**A.** 1.7 ×10⁻⁶ cm/s
